Assay results reported in ChEMBL document CHEMBL1125707, “Dexamethasone 21-(beta-isothiocyanatoethyl) thioether: a new affinity label for glucocorticoid receptors” (J Med Chem, 1991).

Tests used:
[1] = target: T1, Glucocorticoid receptor (Rattus norvegicus) (UniProt P06536); assay: Dex-NCS incubation on the subsequent inhibition of exchange binding with [3H]dexamethasone measured at pH 8.8 at 1h.; settings: concentration not given here
T1 sequence (whole entry): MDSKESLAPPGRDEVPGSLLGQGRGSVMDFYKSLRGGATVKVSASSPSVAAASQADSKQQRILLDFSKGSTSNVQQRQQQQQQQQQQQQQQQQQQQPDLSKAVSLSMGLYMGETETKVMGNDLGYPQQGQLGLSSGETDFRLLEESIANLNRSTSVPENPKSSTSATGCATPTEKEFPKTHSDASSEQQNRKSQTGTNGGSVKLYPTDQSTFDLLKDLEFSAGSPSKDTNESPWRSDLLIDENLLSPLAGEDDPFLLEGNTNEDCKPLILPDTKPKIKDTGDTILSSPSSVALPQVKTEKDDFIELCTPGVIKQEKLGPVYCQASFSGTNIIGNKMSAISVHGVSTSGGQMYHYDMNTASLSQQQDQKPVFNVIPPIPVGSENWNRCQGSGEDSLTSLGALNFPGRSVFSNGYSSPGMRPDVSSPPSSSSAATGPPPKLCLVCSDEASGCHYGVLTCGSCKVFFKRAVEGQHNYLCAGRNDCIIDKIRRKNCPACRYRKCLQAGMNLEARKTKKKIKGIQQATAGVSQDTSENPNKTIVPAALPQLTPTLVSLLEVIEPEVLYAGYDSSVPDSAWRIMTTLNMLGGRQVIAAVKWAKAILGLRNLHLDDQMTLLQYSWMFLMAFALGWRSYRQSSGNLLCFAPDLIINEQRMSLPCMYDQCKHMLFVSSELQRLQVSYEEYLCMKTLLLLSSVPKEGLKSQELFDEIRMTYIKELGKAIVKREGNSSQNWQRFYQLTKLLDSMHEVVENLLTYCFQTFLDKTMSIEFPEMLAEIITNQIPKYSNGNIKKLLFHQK
In short: (§1)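 Crude HTC cytosol receptors in TAPS buffer were preincubated 3 h at 0 °C with Dex-NCS (290 or 580 nM) or cortisol (60 or 120 nM). Activated charcoal then removed free steroid and inactivated steroid-free receptors. Cytosol was adjusted to 1.9×10^-8 M [3H]Dex ± 575-fold unlabeled Dex and incubated for the stated times at 0 °C, final pH 8.8 or 7.6. Bound steroid was charcoal-separated; specific = total − nonspecific. Cortisol preincubation defined exchangeable binding. Run in duplicate; mean (SD, n).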

[2] = target: T1, Glucocorticoid receptor (Rattus norvegicus); assay: Dex-NCS incubation on the subsequent inhibition of exchange binding with [3H]dexamethasone measured at pH 7.6 at 3h.; settings: concentration not given here; in short: as §1
[3] = target: T1, Glucocorticoid receptor (Rattus norvegicus); assay: Dex-NCS incubation on the subsequent inhibition of exchange binding with [3H]dexamethasone measured at pH 8.8 at 3h.; settings: concentration not given here; in short: as §1
[4] = target: T1, Glucocorticoid receptor (Rattus norvegicus); assay: Dex-NCS incubation on the subsequent inhibition of exchange binding with [3H]dexamethasone measured at pH 7.6 at 5h.; settings: concentration not given here; in short: as §1
[5] = target: T1, Glucocorticoid receptor (Rattus norvegicus); assay: Dex-NCS incubation on the subsequent inhibition of exchange binding with [3H]dexamethasone measured at pH 7.6 at 1h.; settings: concentration not given here; in short: as §1
[6] = target: T1, Glucocorticoid receptor (Rattus norvegicus); assay: Dex-NCS incubation on the subsequent inhibition of exchange binding with [3H]Dexamethasone measured at pH 7.6 at 20h.; settings: concentration not given here; in short: as §1
[7] = target: T1, Glucocorticoid receptor (Rattus norvegicus); assay: Dex-NCS incubation on the subsequent inhibition of exchange binding with [3H]dexamethasone measured at pH 8.8 at 5h.; settings: concentration not given here; in short: as §1
[8] = target: T1, Glucocorticoid receptor (Rattus norvegicus); assay: Relative affinity [Ka compound/Ka Dex] for glucocorticoid receptors in whole-cell competition assay
In short: (§2)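 Competition with [3H]Dex for glucocorticoid receptors, in HTC cell cytosol (0 °C) or in intact HTC cells (30 min, 37 °C). Relative affinity is the ratio of Dex to steroid concentrations giving 50% inhibition of [3H]Dex binding, corrected by the Rodbard method for partial receptor occupancy by uncompeted [3H]Dex. Averages of 2–4 experiments.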

[9] = target: T1, Glucocorticoid receptor (Rattus norvegicus); assay: Relative affinity [Ka compound/Ka Dex] for glucocorticoid receptors in cell-free competition assay; in short: as §2
[10] = target: Glucocorticoid receptor (Rattus norvegicus) (UniProt P06536); settings: filed as partial agonist

SMILES | inhibition [1] [%] | inhibition [2] [%] | inhibition [3] [%] | inhibition [4] [%] | inhibition [5] [%] | inhibition [6] [%] | inhibition [7] [%] | Relative affinity [8] | Relative affinity [9] | Agonist [10]
C[C@@H]1CC2C3CCC4=CC(=O)C=C[C@]4(C)[C@@]3(F)[C@@H](O)C[C@]2(C)[C@@]1(O)C(=O)CSCCN=C=S (some centres not stated) | 43.8 | 60.5 | 37 | 56.6 | 63.2 | 45.7 | 34.1 |  |  | 
C[C@@H]1CC2C3CCC4=CC(=O)C=C[C@]4(C)[C@@]3(F)[C@@H](O)C[C@]2(C)[C@@]1(O)C(=O)COC(=O)c1c(C(F)(F)F)cccc1C(F)(F)F (some centres not stated) |  |  |  |  |  |  |  | 0.0087 | 0.079 | 
C[C@@H]1CC2C3CCC4=CC(=O)C=C[C@]4(C)[C@@]3(F)[C@@H](O)C[C@]2(C)[C@@]1(O)C(=O)CBr (some centres not stated) |  |  |  |  |  |  |  | 0.063 | 0.021 | Partial agonist
